Data set [1] has as its system Liver microsome. Nature of the data set: Metabolic stability in human liver microsomes after 60 mins by LC/MS/MS method. The data set is classed as ADME. Particulars: 1 h.
Data set [2] relates to UMSCC23. As to the kind of experiment: Induction of XBP1 mRNA expression in human UM-SCC-23 cells at 20 uM after 6 hrs by qRT-PCR analysis. The data set is classed as functional, cell-based. In a few lines:
(§1)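 UMSCC23 cells treated in dose-response for 6 h, then lysed. UPR and CHOP target gene transcripts measured by qRT-PCR, with tunicamycin as ER-stress positive control.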

Data set [3] is described as follows: Cmax in CD-1 mouse at 30 mg/kg, ip. The data set is classed as ADME, organism-based. Also on record: dose 30 mg/kg, route intraperitoneal. The note with it: in vivo. In a few lines:
(§2)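 Male CD-1 mice, single IP dose of 30 mg/kg, 3 mice per group. Plasma concentrations determined at 7 intervals over 8 h.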

The subject of data set [4] is HN6. Nature of the data set: Antiproliferative activity against human HN6 cells after 24 hrs. The data set is classed as functional, cell-based. In a few lines:
(§3)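 Oral squamous cell carcinoma panel cells treated with increasing concentrations of test agent for 24 h in dose-response proliferation assays.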

Data set [5] can be described thus: Antiproliferative activity against human HN12 cells after 24 hrs. The data set is classed as functional. In a few lines: as §3
The nature of data set [6]: Cytotoxicity against human Fa2N-4 cells assessed as cell viability after 24 hrs by luminescence assay. The data set is classed as cell-based. Particulars: fa2n-4, 24 h.
Data set [7] has as its system MEF. Nature of the data set: Antiproliferative activity against CHOP-knock out MEF cells after 16 hrs by luminescence assay. The data set is classed as functional, cell-based. Particulars: Mus musculus. In a few lines: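 Wildtype and Chop-knockout murine embryonic fibroblasts given test agent in dose-response for 16 h. Proliferation read by an ATP-based luminescent assay. Chop-null cells tested up to 20 μM; four independent experiments, triplicate samples.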

For data set [8], the system named is UMSCC23. As to the kind of experiment: Induction of ERCC1 mRNA expression in human UM-SCC-23 cells at 0.04 to 20 uM after 6 hrs by qRT-PCR analysis. The data set is classed as functional, cell-based. In a few lines: as §1
The nature of data set [9]: Aqueous solubility of the compound in PBS buffer by UV-spectrophotometry. The data set is classed as physicochemical. In a few lines:
(§4)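 Solubility measured in PBS and pION buffer across a biologically relevant pH range.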

Data set [10] can be described thus: Plasma protein binding in mouse plasma after 4 hrs by LC/MS/MS method. The data set is classed as ADME, cell-free. Particulars: read-out: PPB (converted).
Data set [11] relates to H460/T800. Nature of the data set: Antiproliferative activity against human H460/T800 cells after 24 hrs. The data set is classed as functional, cell-based.
Data set [12] deals with Plasma. Nature of the data set: Stability in mouse plasma assessed as compound remaining after 180 mins by LC/MS/MS method. The note with it: 3 h. The data set is classed as ADME, cell-free.
Data set [13] has as its system UMSCC23. As to the kind of experiment: Induction of XBP1 mRNA expression in human UM-SCC-23 cells at 0.04 to 20 uM after 6 hrs by qRT-PCR analysis. The data set is classed as functional, cell-based. In a few lines:
as §1

Data set [14] relates to UMSCC23. Nature of the data set: Induction of GADD34 mRNA expression in human UM-SCC-23 cells at 0.04 to 20 uM after 6 hrs by qRT-PCR analysis. The data set is classed as functional, cell-based. In a few lines: as §1
Data set [15] is described as follows: Antiproliferative activity against human UM-SCC-23 cells after 24 hrs. The data set is classed as functional, UMSCC23. In a few lines:
as §3

Data set [16] in a line: Tmax in CD-1 mouse at 30 mg/kg, ip. The data set is classed as ADME, organism-based. Also on record: dose 30 mg/kg, route intraperitoneal. The note with it: in vivo. In a few lines:
as §2

Data set [17] has as its system Liver. As to the kind of experiment: Metabolic stability in mouse liver microsomes after 60 mins by LC/MS/MS method. The data set is classed as ADME. Particulars: 1 h.
Data set [18] is described as follows: Permeability of the compound at pH 5 to 7.4 by PAMPA. The data set is classed as ADME. In a few lines:
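PAMPA model of passive transcellular permeability, donor compartment at pH 5.0, 6.2 and 7.4. Compound concentration in the compartments determined by UV spectroscopy.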

A short description of data set [19]: Aqueous solubility of the compound in pION buffer by UV-spectrophotometry. The data set is classed as physicochemical. In a few lines:
as §4

The test system of data set [20] is MEF. As to the kind of experiment: Antiproliferative activity against wild-type MEF cells after 16 hrs by luminescence assay. The data set is classed as functional, cell-based. The note with it: Mus musculus. In a few lines:
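Wild-type murine embryonic fibroblasts, run alongside a Chop-knockout MEF line, exposed to compound in dose-response for 16 h. Proliferation read by ATP-based luminescence. EC50 reported in μM ± SEM.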

Data set [21] is described as follows: Stability in human plasma assessed as compound remaining after 180 mins by LC/MS/MS method. The data set is classed as ADME, cell-free. Particulars: read-out: Stability.
The test system of data set [22] is UMSCC23. As to the kind of experiment: Induction of CHOP mRNA expression in human UM-SCC-23 cells at 20 uM after 6 hrs by qRT-PCR analysis. The data set is classed as functional, cell-based. In a few lines: as §1
Data set [23] has as its system Plasma. Nature of the data set: Plasma protein binding in human plasma after 4 hrs by LC/MS/MS method. The data set is classed as ADME, cell-free.
Data set [24] has as its system UMSCC23. As to the kind of experiment: Induction of CHOP mRNA expression in human UM-SCC-23 cells at 0.04 to 20 uM after 6 hrs by qRT-PCR analysis. The data set is classed as functional, cell-based. In a few lines:
as §1

Data set [25] can be described thus: Antiproliferative activity against human HN30 cells after 24 hrs. The data set is classed as functional. In a few lines: as §3
Data set [26] deals with Sodium-dependent dopamine transporter (Homo sapiens) (UniProt Q01959). As to the kind of experiment: Displacement of [125I] RTI-55 from human recombinant DAT expressed in CHOK1 cells after 3 hrs. The data set is classed as cell-based. Particulars: CHO-K1, concentration not given here. In a few lines:
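Profiled at 10 μM within a 67-target panel of GPCRs, nuclear receptors, transporters and ion channels. Significant inhibition defined as >50% at a single target.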

Data set [27] relates to A253. As to the kind of experiment: Antiproliferative activity against human A253 cells after 24 hrs. The data set is classed as functional, cell-based. In a few lines:
as §3

Active and inactive are the calls of the source. Bounds are passed on as bounds.

Sequence of Sodium-dependent dopamine transporter (Homo sapiens) (Q01959 whole entry): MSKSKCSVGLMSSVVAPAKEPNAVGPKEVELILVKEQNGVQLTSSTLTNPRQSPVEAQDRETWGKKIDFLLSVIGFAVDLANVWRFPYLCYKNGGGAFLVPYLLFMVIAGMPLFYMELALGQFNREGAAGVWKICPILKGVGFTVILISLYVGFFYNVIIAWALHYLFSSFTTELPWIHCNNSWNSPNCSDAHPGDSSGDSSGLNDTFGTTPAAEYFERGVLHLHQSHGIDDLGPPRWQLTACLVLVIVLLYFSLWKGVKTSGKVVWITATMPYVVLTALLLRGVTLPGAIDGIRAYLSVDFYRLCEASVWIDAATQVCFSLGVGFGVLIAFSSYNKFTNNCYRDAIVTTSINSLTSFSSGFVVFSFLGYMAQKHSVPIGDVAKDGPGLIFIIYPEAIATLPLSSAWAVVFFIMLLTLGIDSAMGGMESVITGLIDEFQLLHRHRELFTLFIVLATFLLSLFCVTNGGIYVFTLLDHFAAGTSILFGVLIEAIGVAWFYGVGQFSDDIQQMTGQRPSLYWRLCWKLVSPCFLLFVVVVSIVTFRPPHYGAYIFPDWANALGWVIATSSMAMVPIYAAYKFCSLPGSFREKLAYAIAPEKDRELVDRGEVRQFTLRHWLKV

`O=C(Nc1ccc(S(=O)(=O)N2CCC(Cl)CC2)cc1)c1ccc([N+](=O)[O-])o1`: the Stability entry is recorded as “Unstable” in data set [1], 52% in data set [12] and “Unstable” in data set [17]. The outcome in [2], in data set [4], in data set [8], in data set [11], in [22] and in [27] was inactive. In data set [3], the Cmax is 140 nM. For the same compound, the Activity in data set [5] was found to be 7.2 µM; in [6] it was 11 µM; in [15], 7.3 µM; in [25] it was 9 µM. The EC50 in data set [7] is greater than 20 µM; in data set [20], 4.8 µM. The solubility result in data set [9] and in data set [19] was “soluble” in each case. Also, the fraction unbound at 4 h in data set [10] is 0.16. The result in [13], in [14] and in [24] was Active. Further, in [16], the time of peak concentration (Tmax) worked out at 10.2 min. Besides, in [18], the permeability result was “permeable”. For the same compound, the remaining at 3 h in data set [21] turned out to be 86%. For the same compound, the PPB in data set [23] is reported as greater than 99%. In addition, the inhibition in [26] was 68%.

Turning to `CC1(C)CCN(S(=O)(=O)c2ccc(NC(=O)c3ccc([N+](=O)[O-])o3)cc2)CC1`, the half-maximal effective concentration (EC50) in [7] is 9.2 µM; in [20], 3 µM.

On to `CC1CCN(S(=O)(=O)c2ccc(NC(=O)c3ccc([N+](=O)[O-])o3)cc2)CC1`, for which the results for the EC50 in data set [7] and in [20] were 16.3 µM and 4.6 µM, respectively.

Consider `O=C(Nc1ccc(S(=O)(=O)N2CCC(F)CC2)cc1)c1ccc([N+](=O)[O-])o1`, for which the EC50 is greater than 20 µM in data set [7] and 17.5 µM in data set [20].

`O=C(Nc1ccc(S(=O)(=O)N2CCCCC2)cc1)c1ccc([N+](=O)[O-])o1`: the EC50 in [7] was greater than 20 µM; in [20], 7.8 µM.

As to `CC(C)(C)C1CCN(S(=O)(=O)c2ccc(NC(=O)c3ccc([N+](=O)[O-])o3)cc2)CC1`, the results for the concentration for a half-maximal effect (EC50) in data set [7] and in data set [20] were 2.1 µM and 1.4 µM, respectively.

(Values after ChEMBL document CHEMBL3352780, “Discovery of Sulfonamidebenzamides as Selective Apoptotic CHOP Pathway Activators of the Unfolded Protein Response” (ACS Med Chem Lett, 2014).)
